Compound activity (PubChem)
Arbovirus inh: antivirals against arbovirus infection | arbovirus infection cell-based antiviral screen | inhibition, % at 10 µM | 200,000 tested, 0.37% active | AID 1251; in the data active = inhibition above about 30%
Cl transport mod: KCC2 (human) Cl- transport modulation | Q9H2X9 | 190,000 tested, 2.2% active | KCC2 cells, thallium flux FluoZin-2 fluorescence | AID 1456 | B-score of Tl+ flux slope (higher = more flux/activation; lower = inhibition) at 10 µM;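 active = thallium flux slope and its plate-corrected score both differing from the plate sample mean at a set confidence after two filtering rounds, in either direction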;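 also: slope of fluorescence scaled to starting intensity during 10 to 20 s after thallium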
ROMK mod: modulators of human ROMK potassium channel; P48048; Tet-inducible ROMK, thallium flux fluorescence; actives lie on both sides; B-score at 10 µM; 130,000 tested, 2% active; AID 1918;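 active = signal ratio slope over the read window, or its plate-corrected B-score, at least 3 SD from the plate mean, either direction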;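 also: B-score of the F/F0 ratio slope over 7 to 12 s after thallium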
Target sequence (P48048 whole entry, looked up): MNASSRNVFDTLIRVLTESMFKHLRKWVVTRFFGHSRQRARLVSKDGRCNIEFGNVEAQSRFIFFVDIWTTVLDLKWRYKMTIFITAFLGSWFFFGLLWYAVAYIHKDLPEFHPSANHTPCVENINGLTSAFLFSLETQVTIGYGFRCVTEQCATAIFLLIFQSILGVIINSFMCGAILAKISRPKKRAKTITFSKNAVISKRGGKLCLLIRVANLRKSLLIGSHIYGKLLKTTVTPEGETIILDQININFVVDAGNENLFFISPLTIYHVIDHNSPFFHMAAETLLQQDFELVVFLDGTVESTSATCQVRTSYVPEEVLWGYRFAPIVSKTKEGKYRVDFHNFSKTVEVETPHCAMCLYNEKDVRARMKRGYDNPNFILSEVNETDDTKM
Mdm2 ligase inh: inhibitors of human Mdm2 E3 ubiquitin ligase. Q00987. cell-based MDM2 ubiquitination luciferase reporter, 2 h; 0 = plate control, 100 = twice control, blank-subtracted. signal enhancement, % at 5 µM. 210,000 tested, 0.11% active. AID 1230;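 active = signal enhancement of 30% or more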;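 also: luminescence tracks abundance of the self-degrading MDM2-luciferase fusion protein; higher signal means inhibition of MDM2 E3 ligase activity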
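Material: stable MDM2–luciferase fusion reporter cells / Quantity: 2000 cells/well / Dosing: single 5 µM compound dose, 0.2% final DMSO / Buffer or medium: DMEM / Schedule: 4 h cell settling then 2 h compound exposure, 37 °C / Detection: luminescence with SteadyLite reagent, 15 min at room temperature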
m-calpain inh: inhibitors of pig calpain II | purified calpain II, fluorogenic peptide substrate, 30 min | inhibition, % at 16 µM | 220,000 tested, 0.37% active | AID 1236;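 active = inhibition above about 50%, limit read from the data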
PKD1 inh: PKD1 (human) kinase inhibition; AID 797; Q15139; 200,000 tested, 0.056% active; PKD1 kinase fluorescence polarization assay; inhibition, % (no concentration beside the values); in the data active = inhibition above about 50%
ROMK hit retest: retested hit modulating human ROMK potassium channel; shares compounds with ROMK mod; ROMK thallium flux, fluorescence ratio; hits give low values; normalized thallium flux (F/F0 slope) at 10 µM; 3,000 tested, 54% active;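 active = Flux at 10 µM at least 3 SD below or above vehicle control mean in one or both replicates; inconclusive = no clear call, values can overlap the other calls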
Active calls of the source: *; i = inactive; ? = inconclusive; . = no result given. A selection: hits, their analogues and other compounds. The true share with any hit is near 3.7%.

SMILES	Arbovirus inh	Cl transport mod	ROMK mod	Mdm2 ligase inh	m-calpain inh	PKD1 inh	ROMK hit retest
OC(COc1ccc2cc(Br)ccc2c1)CN1CCCC1 (stereo unspecified)	-43.1	.	.	-5.0	-21.1	-7.2	0.0644*
O=C(NCc1cccnc1)c1cc2nc(-c3cccs3)cc(C(F)(F)Cl)n2n1	0.3	-0.408	-0.371	-6.2	24.8	-5.3	.
CCC1=NN(C(=O)c2ccc(C)cc2)C(O)(c2ccc(Br)cc2)C1 (stereo unspecified)	-17.9	-0.646	.	-17.0	19.1	-6.1	.
O=C(CNCC1CCCCC1)Nc1ccc(OC(F)(F)F)cc1	-9.0	0.521	-0.815	-10.3	-6.8	4.1	.
O=C(NCc1cccnc1)/C(=C\c1ccc(-c2cccc(Cl)c2)o1)S(=O)(=O)c1ccccc1	-40.7	-0.227	-4.79*	.	-113.0	2.6	0.0501*
COc1cccc(C2CC(c3ccccc3OC)n3nc(N)nc3N2)c1 (stereo unspecified)	17.1	0.35	.	-18.9	48.0	-0.3	.
CCc1ccc(NC(=O)Cn2c(=O)n(CCC(=O)NC3CCN(Cc4ccccc4)CC3)c(=O)c3ccccc32)cc1	.	-0.281	.	.	12.2	.	.
N=C1/C(=C\c2ccc(-c3cccc(Cl)c3)o2)C(=O)N=C2SC=C(c3ccccc3)N12	5.5	0.396	.	-14.4	-54.3	-12.4	.
Cc1cc(SCC(=O)c2cccs2)nc2c(C)cccc12	-6.5	0.655	.	-17.3	4.1	-5.5	.
COc1ncnc2c1NC1=C(S2)C(=NCCC(=O)O)CC(C)(C)C1	1.4	0.0218	.	-13.7	22.0	-12.7	0.0496*
CC(C(=O)c1ccc(-c2ccccc2)cc1)[n+]1cccc(NC(=O)c2ccccc2)c1 (stereo unspecified)	.	0.00286	-4.9*	-2.0	4.0	.	0.0571*
COC(=O)/C=C1\SC(=NC(=O)c2ccc(C)cc2)NC1=O	0.2	1.09	-4.14*	-8.3	2.9	0.7	0.0454*
CCN(CC)S(=O)(=O)c1ccc2c(c1)nc(CCC(=O)Nc1ccc(N3CCOCC3)cc1)n2C	14.5	0.87	0.337	-84.8	-118.3	-3.5	.
Cc1cccc(-n2c(-c3ccncc3)n[nH]c2=S)c1	7.5	0.00309	.	-3.6	-23.7	-5.2	.
Cc1ccc2[nH]c(-c3cccc(F)c3)cc(=O)c2c1	-7.5	-0.0492	3.07*	.	-37.2	-2.8	0.0834
NC(=O)c1sc(=S)n2c1[nH]c(=O)c1sccc12	4.4	0.137	-1.04	1.1	-26.1	-3.5	.
CCOc1ccc(C(CC(=O)O)NC(=O)c2ccco2)cc1 (stereo unspecified)	-6.8	0.409	-0.00306	14.4	14.2	-2.7	.
OC(C#CCCN1CCCCC1)(c1ccccc1)C1CCCCC1 (stereo unspecified)	.	0.523	.	-3.3	19.6	.	0.0625*
CC(C)(C)c1nc(SCC(=O)NCc2ccco2)c2ccccc2n1	5.0	1.15	.	-14.1	-20.2	0.5	.
NC(CCC(=O)O)C12CC3CC(CC(C3)C1)C2 (stereo unspecified)	10.1	0.751	2.45*	-8.6	8.1	15.3	?
N#CCC(=O)Nc1ccc(C(=O)NCc2cccc(Cl)c2)cc1	.	-0.307	.	.	-57.7	.	.
CC1CCN(CCCNC(=O)c2ccc3c(=O)n(Cc4ccc(Cl)cc4)c(=S)[nH]c3c2)CC1	-36.8	1.25	-2.67*	-4.5	-55.2	-1.1	0.061*
CCOc1cc(C)c(Cl)cc1S(=O)(=O)NC1CC(C)(C)NC(C)(C)C1	-6.9	-0.141	-3.66*	-9.0	1.1	-0.6	0.0645*
c1ccc2nc3c(cc2c1)CCCCC3	.	1.02	.	.	42.5	.	0.0738
CCCCCCCCCCCC(=O)NC(Cc1ccc(OC)c([N+](=O)[O-])c1)C(=O)O (stereo unspecified)	.	-0.0554	4.53*	-5.8	19.8	.	?
SMILES	Arbovirus inh	Cl transport mod	ROMK mod	Mdm2 ligase inh	m-calpain inh	PKD1 inh	ROMK hit retest
O=c1[nH]c(=O)n(-c2ccccc2)c2c1C(C(F)(F)F)(C(F)(F)F)N=C(CCC1CCCCC1)N2	2.0	-1.59	-3.44*	2.9	15.2	-9.2	0.0617*
COc1ccc(CNC(=O)c2cc(C)nn2-c2ccccc2)cc1	.	-0.42	.	9.5	-7.9	.	.
CCCCCCCCOC(=O)c1c(CSC(=N)N)n(C)c2cc(Br)c(OC(C)=O)cc12	.	1.66	.	-8.5	-11.1	.	?
Cc1cccc(C2c3[nH]c4ccccc4c3CCN2C(=O)c2nn(C)c(=O)c3ccccc23)n1 (stereo unspecified)	-5.7	-0.123	-3.98*	-16.2	-103.3	3.7	0.066*
Cc1ccccc1NC(=S)N(CCCN1CCC(C)CC1)Cc1ccco1	-3.9	0.415	-2.52*	-12.6	-6.5	-3.3	0.0655*
N#Cc1ccccc1Cn1c(=O)n(CCCC(=O)NCc2ccc3c(c2)OCO3)c(=O)c2ccccc21	6.7	0.686	3.59*	-12.7	3.8	-4.1	0.0864
COc1ccc(CCNS(=O)(=O)c2cc(C(=O)O)c(Cl)cc2Cl)cc1	1.8	-0.301	.	0.2	-2.3	7.9	.
COc1cc(C)ccc1OCCOCCOc1cccc2ccc(C)nc12	4.7	-1.33	1.48	-8.8	-5.4	-2.2	.
CCCCN(Cc1ccccc1)C(=O)CCN1C(=O)C2C3C=CC(C3)C2C1=O (stereo unspecified)	4.5	0.69	0.492	-0.2	10.5	0.9	.
CC(C)(C)NCC(O)COc1ccccc1C(C)(C)C (stereo unspecified)	-11.7	0.0773	-3.77*	3.3	-60.9	-5.9	0.0784
Cc1ccc(SCCC(=O)OCC(=O)NCC2CCCCC2)cc1	4.4	-0.955	2.97*	-57.8	25.1	-7.5	0.0771
O=C(OCC(=O)N1CCN(C(=O)c2ccco2)CC1)c1ccccc1	16.1	0.245	-0.789	-1.7	-4.6	-5.1	.
Cc1nnc2sc(-c3cccc4ccccc34)nn12	-0.9	-0.453	-5.2*	1.5	-43.3	-12.4	0.0538*
Cc1ccc(N=C2NC(=O)/C(=C/c3cn(C)c4ccccc34)S2)cc1C	-9.0	-0.559	-3.37*	6.2	-45.2	-4.2	?
O=C(CS(=O)(=O)c1cccc(C(F)(F)F)c1)Nc1ccccc1Cl	-10.7	-0.331	.	-1.5	-4.9	3.5	.
CCOC(=O)COc1cccc2c(=O)n(CC(=O)NCc3ccc(F)cc3)ccc12	.	-0.031	3.13*	-6.7	-8.7	.	0.0922
Cc1cc(C(=O)N2CCN(S(=O)(=O)c3ccccc3F)CC2)c(C)o1	4.0	0.0936	-0.535	-5.5	31.1	-7.2	.
Cc1cc(C)n(-c2nc3ccccc3c(=O)n2OCC(=O)Nc2c(C)cccc2C)n1	-7.7	-0.0282	.	-12.1	8.9	-5.8	.
CC1CCCCC1NC(=O)C(Cc1ccccc1)NS(=O)(=O)c1cccs1 (stereo unspecified)	11.1	.	-0.521	-11.9	26.9	-1.8	.
